# Laboratory results reported in publication PMC3256319 (Investigational New Drugs, 2010).
# Several values for one entry are separate records, joined by “and”; a condition that tells them apart may be missing. Equal entries are not always repeated.
# Experiments:
# [1] = concurrent administration of phenytoin, one patient; cited from earlier work
# tumor growth = settings: pre-clinical tumor growth inhibition studies; cited from earlier work
# [2] = ketoconazole 400 mg; based on IC50 in human liver microsomal preparations
# [3] = format: in vivo, human healthy volunteers
# Safety and tolerability = format: in vivo, human healthy volunteers
# Method in brief: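 Healthy volunteers in a randomized crossover separated by a 14-day washout. Treatments were a single fasted oral 5-mg dose on day 1, or ketoconazole 400 mg/day on days 1–7 with the 5-mg dose on day 4. Safety was monitored through adverse events, vital signs, ECGs, laboratory tests and physical examinations. AEs were graded by NCI CTCAE v3.0. All subjects receiving at least one dose of any study medication were included.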
# [4] = Intrinsic clearance converted from in vivo systemic clearance; set-up: species or system human healthy volunteers
# [5] = Blood pressure change from baseline in crossover study; format: in vivo, human healthy volunteers
# Method in brief: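 Randomized two-way crossover in healthy volunteers with placebo on day –1 and a 14-day washout. In one arm, a single oral 5-mg dose was given on day 1 after an overnight fast of at least 8 h. In the other, oral ketoconazole 400 mg/day was given on days 1–7, with the 5-mg dose given alongside it on day 4. BP was measured before blood sampling at PK timepoints and at 10 h post-dose, expressed as time-matched change from baseline. Analysis required at least one baseline and one post-baseline reading.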
# [6] = cited from earlier work
# [7] = system: axitinib metabolism in human liver microsomes; format: in vitro ADME; settings: probe axitinib
# [8] = in the presence of ketoconazole
# [9] = axitinib in combination with ketoconazole
structure (smiles),measurement,setting,value
CNC(=O)c1ccccc1Sc1ccc2c(/C=C/c3ccccn3)n[nH]c2c1 [Axitinib],fold reduction of axitinib AUC0–24,[1],approximately 10 fold
same,fold reduction of axitinib Cmax,[1],approximately 10 fold
same,effective axitinib concentration,tumor growth,0.28 to 0.85 nmol/L
same,predicted fold increase in axitinib geometric mean AUC0–∞,[2],1.8 fold
same,predicted fold increase in axitinib geometric mean Cmax,[2],1.5 fold
same,pre-dose axitinib plasma concentration,"[3]; all pre-dose samples, below lower limit of quantification",< 0.100 ng/mL
same,half-life,"[3]; human, plasma, oral, 5 mg",9.44 h
same,fold increase in axitinib geometric mean AUC0–∞ observed clinically,[3]; [8],2.06 fold and ~ 2 fold
same,fold increase in axitinib geometric mean Cmax observed clinically,[3]; [8],1.50 fold and ~ 1.5 fold
same,tolerability,"Safety and tolerability; axitinib alone, single 5-mg dose",well tolerated
same,tolerability,Safety and tolerability; [9],well tolerated
same,"clearance attributed to non-metabolic pathways, share",[4]; remaining clearance,20%
same,contribution of CYP3A to total CLint,[4]; sensitivity analyses,50%
same,contribution of glucuronidation to total CLint,[4]; sensitivity analyses,30%
same,mean time-matched changes from baseline in BP,[5]; [9],minimal
same,mean time-matched changes from baseline in BP,[5]; axitinib treatment alone,minimal
same,average axitinib plasma concentration in clinical trials,[6]; after dosing 5 mg twice daily,0.19 ± 0.12 nmol/L
same,effective plasma terminal half-life,[6],2 to 5 h
same,oral absolute bioavailability,[6],approximately 58%
same,time of peak plasma concentrations after dosing,"[6]; oral, fed state",1 to 4 h
"CC(=O)N1CCN(c2ccc(OCC3COC(Cn4ccnc4)(c4ccc(Cl)cc4Cl)O3)cc2)CC1 (stereo not drawn) [Ketoconazole, ketoconazole]",IC50,[7],400 nM
